Measurements gathered from unrelated publications.
Target: Serine/threonine-protein kinase BRSK2 (BRSK2, Homo sapiens, UniProt Q8IWQ3)
Sequence (Q8IWQ3 1-736, as in one of the studies): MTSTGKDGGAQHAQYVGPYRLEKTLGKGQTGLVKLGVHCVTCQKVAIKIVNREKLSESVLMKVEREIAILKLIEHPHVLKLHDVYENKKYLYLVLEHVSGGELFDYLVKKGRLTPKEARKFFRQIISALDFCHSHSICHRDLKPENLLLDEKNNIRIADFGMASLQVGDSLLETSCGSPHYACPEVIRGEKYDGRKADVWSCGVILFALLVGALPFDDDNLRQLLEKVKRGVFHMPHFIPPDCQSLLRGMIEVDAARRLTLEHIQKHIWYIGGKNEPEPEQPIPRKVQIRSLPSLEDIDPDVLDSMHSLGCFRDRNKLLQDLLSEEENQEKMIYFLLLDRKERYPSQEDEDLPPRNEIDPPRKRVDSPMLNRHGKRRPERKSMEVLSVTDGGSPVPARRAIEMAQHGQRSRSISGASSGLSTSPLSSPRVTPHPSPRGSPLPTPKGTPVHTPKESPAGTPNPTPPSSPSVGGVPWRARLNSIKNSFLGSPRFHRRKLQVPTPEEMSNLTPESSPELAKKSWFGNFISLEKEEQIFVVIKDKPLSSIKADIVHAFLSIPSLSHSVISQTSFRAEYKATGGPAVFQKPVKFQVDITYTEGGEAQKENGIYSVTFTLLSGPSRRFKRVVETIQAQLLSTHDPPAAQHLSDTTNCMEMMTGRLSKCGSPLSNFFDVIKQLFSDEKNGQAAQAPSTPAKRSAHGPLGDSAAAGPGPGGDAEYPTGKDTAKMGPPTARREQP

Structure (SMILES) | observed | action | method | tested at | endpoint | result
Nc1nc(NC2CCCCC2)sc1C(=O)c1ccccc1 | enzyme activity | inhibitor |  | 10 µM | remaining activity | 93%
FC(F)(F)Oc1cccc(-c2cnc3ccc(-c4ccncc4)nn23)c1 | enzyme activity | inhibitor | radiometric | 5 µM | activity vs control | 99%
CCS(=O)(=O)c1cc2cc(C[C@](O)(CC(C)(C)c3ccc(F)cc3C(N)=O)C(F)(F)F)[nH]c2cn1 | cell-free assay |  | competition with immobilised ligand | 1 µM | remaining binding | 100%
O=C(Nc1cnn(-c2csc(C(=O)NC3COC3)c2)c1)Nc1c(F)cccc1Cl | enzyme activity | inhibitor |  | 5 µM | remaining activity | 100%
CC(C)(C)c1nc2c(s1)c1nc(N)ncc1c1ccc(NS(=O)(=O)c3c(F)cccc3F)c(F)c12 | enzyme activity | inhibitor | radiometric | 1 µM | remaining activity | 88%
CN(C)S(=O)(=O)c1ccc2c(c1)/C(=C/c1cc3c([nH]1)CCCC3)C(=O)N2 | cell-free assay |  |  | 0.5 µM | remaining signal | 48.7%
CN(C)C(=O)Cn1cc(-c2nc(C3(c4ccc(-c5cnc(N)nc5)cc4)CC3)no2)cn1 | cell-free assay |  | competition with immobilised ligand | 1 µM | remaining binding | 77%
CNc1cccc2cc(C(=O)Nc3ccc(C(=O)O)cc3)c(=O)[nH]c12 | enzyme activity | inhibitor |  | 10 µM | inhibition | 7.8%
CNCc1ccccc1-c1csc([C@@H](C)Nc2nc(C)nc3cc(OC)c(OC)cc23)c1 | cell-free assay |  | competition with immobilised ligand | 1 µM | remaining binding | 100%
Cc1ccc(C(=O)Nc2ccc(CN3CCN(C)CC3)c(C(F)(F)F)c2)cc1C#Cc1cnc2cccnn12 | enzyme activity | inhibitor |  | 23.5 nM | remaining activity | 92%
Cc1cc(NC(=O)c2cccc(S(F)(F)(F)(F)F)c2)cc(-n2ccn3nc(-c4cccnc4)cc23)c1 | cell-free assay |  | competition with immobilised ligand | 1 µM | remaining binding | 100%
CCN(CC)c1ccc(C2=NNC(=O)CC2C)cc1[N+](=O)[O-] (stereo not shown) | enzyme activity | inhibitor |  | 10 µM | remaining activity | 104%
COc1cc(Cl)c(C(=O)N[C@@H](CN[C@H]2CC[C@@H](N)CC2)Cc2ccc(C#N)cc2)cc1-c1ccc(CN[C@H](C)c2ccc(C)cc2)o1 | enzyme activity | inhibitor |  | 1 µM | remaining activity | 99%
CCc1ccccc1C(=O)Nc1n[nH]c2c(C)c(F)c(C3C(C#N)=C(C)N(C)C(C)=C3C#N)cc12 | cell-free assay |  | competition with immobilised ligand | 1 µM | remaining binding | 36%
N#CCCc1ccc2c(c1)-c1[nH]c3ccc([N+](=O)[O-])cc3c1CC(=O)N2 | cell-free assay |  |  | 0.5 µM | remaining signal | 42%
Nc1nc(Nc2ccccc2)sc1C(=O)c1c(F)cccc1F | enzyme activity | inhibitor |  | 10 µM | remaining activity | 55%
Cc1cc(NC(=O)c2cccc3cc(-c4cccc5[nH]nc(N)c45)ccc23)ccc1F | enzyme activity | inhibitor |  | 0.1 µM | activity vs control | 100%
COc1cc(Nc2cnc(C#N)c(O[C@H](C)CN(C)C)n2)ncc1-c1cnn(C)c1 | enzyme activity | inhibitor | radiometric | 10 µM | remaining activity | 14%
Cc1ccc(Nc2nccc(N(C)c3ccc4c(C)n(C)nc4c3)n2)cc1S(N)(=O)=O | enzyme activity | inhibitor |  | 0.3 µM | inhibition | 1%
O=C1Nc2ccc(Cl)cc2C1=Cc1cc(Cl)c(O)c(Cl)c1 | cell-free assay |  |  | 0.5 µM | remaining signal | 77.2%
Cn1nc(C(=O)NCc2ccc(C(=O)O)cc2)cc1-c1ccc2[nH]ccc2c1 | cell-free assay |  | competition with immobilised ligand | 0.1 µM | remaining binding | 100%
COc1cc(/C=C/C(=O)CC(=O)/C=C/c2ccc(O)c(OC)c2)ccc1O | enzyme activity | inhibitor |  | 1 µM | activity vs control | 88%
FC(F)c1nc2ccccc2n1-c1nc(N2CCOCC2)nc(N2CCOCC2)n1 | enzyme activity | inhibitor |  | 10 µM | remaining activity | 88%
Nc1nc(Nc2ccc(S(N)(=O)=O)cc2)nn1C(=O)c1c(F)cccc1F | cell-free assay |  |  | 0.5 µM | remaining signal | 49%
CS(=O)(=O)NCC[C@H](NC(=O)c1cncc2c1cnn2-c1ccc(F)cc1)c1ccnc(S(C)(=O)=O)c1 | cell-free assay |  | competition with immobilised ligand | 1 µM | remaining binding | 77%
Cc1sc(C(=O)NC2COC2)cc1-n1cc(NC(=O)Nc2c(F)cccc2Cl)cn1 | enzyme activity | inhibitor |  | 10 µM | remaining activity | 102%
CN([C@@H]1CCc2c(CC(=O)O)c3ccccc3n2C1)S(=O)(=O)c1ccc(F)cc1 | cell-free assay |  | competition with immobilised ligand | 1 µM | remaining binding | 100%
CCN(CC)CCNC(=O)c1c(C)[nH]c(/C=C2\C(=O)Nc3ccc(F)cc32)c1C | enzyme activity | inhibitor |  | 10 µM | inhibition | 82%
